From ChEMBL document CHEMBL4842325, “Lanosterol 14α-demethylase (CYP51)/histone deacetylase (HDAC) dual inhibitors for treatment of Candida tropicalis and Cryptococcus neoformans infections” (Eur J Med Chem, 2021)
pIC50: −log10 of the molar value. ≈ marks a conversion by molar mass, not a printed value. Calls of active or inactive are those of the source. The rule behind the calls is not given here.

Key:
Candida tropicalis [1] = test: microbe, parasite or virus in culture; type: functional; conditions: 5008, time 48 hrs
Cryptococcus neoformans [2] = test: microbe, parasite or virus in culture; type: functional; conditions: H99, time 72 hrs
Candida albicans [3] = test: Antifungal activity against fluconazole-sensitive Candida albicans SC5314 assessed as inhibition of fungal growth; type: functional
Candida albicans [4] = test: microbe, parasite or virus in culture; type: functional; conditions: 4108
HUVEC = test: Cytotoxicity against human HUVEC assessed as reduction in cell viability; type: cell-based
Candida tropicalis [5] = test: Antifungal activity against fluconazole-resistant Candida tropicalis 5008 assessed as inhibition of cell proliferation at 8 ug/ml measured for 48 hrs by time growth curve assay; type: functional, organism-based; conditions: dose 8.0 µg/ml
How it was run: (§1)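 Exponential-phase cells from YEPD resuspended in 3 mL fresh RPMI 1640 at 1 × 10⁵ cells/mL (C. tropicalis 5008) or 1 × 10⁶ cells/mL (C. neoformans H99). Compound at several concentrations; cultures shaken at 240 rpm, 30 °C. Growth read as OD₆₃₀ at 0, 6, 12, 24, 36 and 48 h. Done in triplicate.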

Cryptococcus neoformans [6] = test: Antifungal activity against fluconazole-sensitive Cryptococcus neoformans H99 assessed as inhibition of cell proliferation at 2 to 8 ug/ml measured for 48 hrs by time growth curve assay; type: functional, organism-based; conditions: dose 2-8 µg/ml
How it was run: as §1

Cryptococcus neoformans [7] = test: Downregulation of CAP10 gene expression in Cryptococcus neoformans H99 at 2 ug/ml measured after 24 hrs by qRT-PCR analysis; type: functional; conditions: dose 2.0 µg/ml
How it was run: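 Exponential-phase C. neoformans H99 inoculated into 50 mL YPD with compound. Incubated 35 °C for 24 h, then cultures ground in liquid nitrogen for RNA isolation. Transcript levels of capsule-associated genes quantified by RT-qPCR. Three independent experiments, mean ± SD, t-test.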

Cryptococcus neoformans [8] = test: Downregulation of CAP60 gene expression in Cryptococcus neoformans H99 at 2 ug/ml measured after 24 hrs by qRT-PCR analysis; type: functional; conditions: dose 2.0 µg/ml
How it was run: (§2)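 Exponentially growing C. neoformans H99 inoculated into 50 mL YPD with compound and incubated 35 °C for 24 h. Cells ground in liquid nitrogen before total RNA isolation, then reverse transcription and real-time RT-qPCR. Means ± SD of three independent assays.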

Cryptococcus neoformans [9] = test: Inhibition of CYP51 in Cryptococcus neoformans H99 assessed as ergosterol level at 4 ug/ml by GC-MS analysis (reference value: 60.18%); set-up: scale not given: the % may be the effect or the level left; conditions: dose 4.0 µg/ml
Cryptococcus neoformans [10] = test: Inhibition of CYP51 in Cryptococcus neoformans H99 assessed as lanosterol level at 4 ug/ml by GC-MS analysis; set-up: scale not given: the % may be the effect or the level left; conditions: dose 4.0 µg/ml
Candida tropicalis [11] = test: Downregulation of MDR1 mRNA expression in Candida tropicalis 5008 at 4 ug/ml measured after 24 hrs by qRT-PCR analysis; type: functional; conditions: dose 4.0 µg/ml
How it was run: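 Exponential-phase C. tropicalis 5008 inoculated into 10 mL YPD with compound at several concentrations, DMSO as blank control. Incubated 35 °C for 24 h. Total RNA isolated on columns and reverse-transcribed. Real-time RT-PCR with ACT1 as internal control. Mean of 3 independent assays ± SD.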

[12] = Inhibition of HDAC in Cryptococcus neoformans H99 using Boc-Lys(Ac)-AMC as substrate preincubated with protoplast for 12 hrs followed by incubation with substrate for 6 hrs by fluorimetric assay
Cryptococcus neoformans [13] = test: Downregulation of HOS2 mRNA expression in Cryptococcus neoformans H99 at 2 ug/ml measured after 24 hrs by qRT-PCR analysis; type: functional; conditions: dose 2.0 µg/ml
How it was run: as §2

Cryptococcus neoformans [14] = test: Downregulation of HDA1 mRNA expression in Cryptococcus neoformans H99 at 2 ug/ml measured after 24 hrs by qRT-PCR analysis; type: functional; conditions: dose 2.0 µg/ml
How it was run: as §2

Cryptococcus neoformans [15] = test: Downregulation of CLR61 mRNA expression in Cryptococcus neoformans H99 at 2 ug/ml measured after 24 hrs by qRT-PCR analysis; type: functional; conditions: dose 2.0 µg/ml
How it was run: as §2

Candida tropicalis [16] = test: Antifungal activity against Candida tropicalis 5008 infected in ICR mouse model assessed as reduction in fungal burden in kidney at 20 mg/kg, po administered once a day for 5 days; type: functional; conditions: time 5 day
How it was run: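 ICR mice given cyclophosphamide 100 mg/kg ip 24 h before infection, then infected iv with 1 × 10⁵ CFU C. tropicalis 5008 on day 0. Treatment started 24 h post infection: oral dosing once daily for 5 consecutive days, with saline and fluconazole control groups. Mice euthanized day 6. Kidney homogenates plated on SDA at 35 °C for 48 h and colonies counted for fungal burden. ANOVA between groups.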

O=C(CCCCCCCOc1ccc(CN2CCN(CC(O)(Cn3cncn3)c3ccc(F)cc3F)CC2)cc1)NO (configuration not stated)
MIC80 (Candida tropicalis [1]): 0.5 µg/mL (≈ 0.852 µM) | MIC80 (Cryptococcus neoformans [2]): 0.5 µg/mL (≈ 0.852 µM) | MIC80 (Candida albicans [3]): 8 µg/mL (≈ 13.6 µM) | MIC80 (Candida albicans [4]): 8 µg/mL (≈ 13.6 µM) | IC50 (HUVEC): 5.9 µg/mL (≈ 10.1 µM) | Activity (Candida tropicalis [5]): Active | Activity (Cryptococcus neoformans [6]): Active | inhibition (Cryptococcus neoformans [7]): Active | inhibition (Cryptococcus neoformans [8]): Active | Activity (Cryptococcus neoformans [9]): 19.1% | Activity (Cryptococcus neoformans [10]): 9.59% | inhibition (Candida tropicalis [11]): Active | pIC50 [12]: 4.90 | inhibition (Cryptococcus neoformans [13]): Active | inhibition (Cryptococcus neoformans [14]): Active | inhibition (Cryptococcus neoformans [15]): Active | log(activity) (Candida tropicalis [16]): 0.7
